According to PMC6438620 (Bioorganic & medicinal chemistry letters, 2018):

Experiments:
[1] = target: H1 (histamine receptor 1) (Homo sapiens, UniProt P35367); assay: PDSP primary binding and radioligand binding
[2] = target: H2 (histamine receptor 2) (Homo sapiens, UniProt P25021); assay: PDSP primary binding and radioligand binding
[3] = tested on: serotonin receptors; assay: PDSP binding at serotonin receptor subtypes
[4] = tested on: LLC luc and MDA MB-231 cell lines; assay: MTT colorimetric cytotoxicity assay, values given over both cell lines; settings: for Cytotoxic activity compared with penfluridol: MTT, LLC luc and MDA MB-231
[5] = Clinical chemistry analysis of blood samples; type: in vivo, C57BL6 mice; settings: 5 mg/kg, daily i.p. dosing for 7 days, n = 5
How it was run: (§1)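 Female C57BL6 mice were dosed with test compound at 5 mg/kg i.p. once daily for seven consecutive days and sacrificed 24 h after the last injection. Blood clinical chemistry covered electrolytes, minerals, total protein, albumin, globulin, A/G ratio, BUN, ALT, AST, GLDH, ALP, bilirubin, amylase and creatine kinase.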

[6] = Toxicity in mice; settings: mouse, in vivo
How it was run: as §1

[7] = Tissue distribution by LC-MS/MS after 7-day i.p. treatment; settings: 5 mg/kg i.p. daily for 7 days, 24 h after last injection
[8] = target: T1, D4 dopamine receptor (Homo sapiens, UniProt P21917); assay: PDSP primary binding and radioligand binding
T1 sequence (P21917 1-419): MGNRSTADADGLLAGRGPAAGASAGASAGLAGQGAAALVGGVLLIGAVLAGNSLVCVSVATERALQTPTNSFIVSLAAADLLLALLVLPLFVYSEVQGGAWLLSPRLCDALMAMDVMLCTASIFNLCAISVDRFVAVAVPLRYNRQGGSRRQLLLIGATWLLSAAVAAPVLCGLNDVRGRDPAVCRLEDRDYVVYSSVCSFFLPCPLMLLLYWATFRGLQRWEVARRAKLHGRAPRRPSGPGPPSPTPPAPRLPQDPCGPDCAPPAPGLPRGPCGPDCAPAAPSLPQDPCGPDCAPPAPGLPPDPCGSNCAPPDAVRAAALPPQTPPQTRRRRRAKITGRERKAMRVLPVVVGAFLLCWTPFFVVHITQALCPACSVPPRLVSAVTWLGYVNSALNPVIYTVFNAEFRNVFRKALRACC

Chain of H2 (histamine receptor 2) (P25021 whole entry): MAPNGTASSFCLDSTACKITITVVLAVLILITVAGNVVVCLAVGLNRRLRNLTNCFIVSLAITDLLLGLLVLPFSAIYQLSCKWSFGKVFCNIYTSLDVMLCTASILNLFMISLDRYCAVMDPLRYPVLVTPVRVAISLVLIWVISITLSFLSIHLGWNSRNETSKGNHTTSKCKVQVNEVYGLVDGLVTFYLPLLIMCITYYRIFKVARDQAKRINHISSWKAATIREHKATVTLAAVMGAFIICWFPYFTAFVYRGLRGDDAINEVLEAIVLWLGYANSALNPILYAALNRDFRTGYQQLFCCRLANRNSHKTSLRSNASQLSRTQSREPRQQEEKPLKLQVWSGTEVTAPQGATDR
Chain of H1 (histamine receptor 1) (P35367 whole entry): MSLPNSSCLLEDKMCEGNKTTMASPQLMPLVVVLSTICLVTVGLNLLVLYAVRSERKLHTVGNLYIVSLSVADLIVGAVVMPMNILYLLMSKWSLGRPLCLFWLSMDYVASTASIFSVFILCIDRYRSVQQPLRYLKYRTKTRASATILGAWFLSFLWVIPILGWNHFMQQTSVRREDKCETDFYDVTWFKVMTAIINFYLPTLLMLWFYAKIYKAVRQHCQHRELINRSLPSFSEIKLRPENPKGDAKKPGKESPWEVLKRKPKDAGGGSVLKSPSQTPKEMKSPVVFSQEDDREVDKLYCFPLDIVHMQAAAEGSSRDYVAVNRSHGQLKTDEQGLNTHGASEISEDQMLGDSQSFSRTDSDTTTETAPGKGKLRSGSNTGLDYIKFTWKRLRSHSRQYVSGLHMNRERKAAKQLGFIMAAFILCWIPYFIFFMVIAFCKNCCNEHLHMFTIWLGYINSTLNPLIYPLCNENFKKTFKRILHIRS

Compound | Inhibition at some serotonin receptors ([3]; primary binding) | Cytotoxic activity compared with penfluridol [4] | Alkaline phosphatase (ALP) levels [5] | Blood urea nitrogen (BUN) levels [5] | Glutamate dehydrogenase (GLDH) [5] | Toxicity in mice [6] | Distribution pattern: accumulation of the drug [7] | also measured
OC1(c2ccc(Cl)c(C(F)(F)F)c2)CCN(CCCCN(c2ccc(F)cc2)c2ccc(F)cc2)CC1 [11b] | 50–80% | – | – | – | – | – | – | Activity at H1 receptor [1]: abolished activity; Activity at H2 receptor [2]: abolished activity; Change of Ki values compared to penfluridol ([3]; other serotonin receptor subtypes): 3–16 fold; Inhibition levels at other serotonin receptor subtypes ([3]; primary binding, other serotonin receptor subtypes): > 90%
OC1(c2ccc(Cl)c(C(F)(F)F)c2)CCN(CCCC(c2ccccc2)c2ccccc2)CC1 [8b] | – | reduced activity | – | – | – | – | – | –
COc1ccc(N(CCCCN2CCC(O)(c3ccc(Cl)c(C(F)(F)F)c3)CC2)c2ccc(OC)cc2)cc1 [8c] | – | – | None of these changes was observed | None of these changes was observed | None of these changes was observed | no toxicity in mice | – | Concentration of the drug in all tested samples (plasma, brain, lungs, adipose tissue) [7]: lower concentration of the drug in all tested samples
OC1(c2ccc(Cl)c(C(F)(F)F)c2)CCN(CCCCC(c2ccc(F)cc2)c2ccc(F)cc2)CC1 [8a] | – | – | – | – | – | no toxicity in mice | predominantly in the adipose tissue and lungs | Ki [8]: 0.025 µM; Level of the drug in the brain relative to penfluridol [7]: higher level of the drug in the brain relative to penfluridol
OC1(c2ccc(Cl)c(C(F)(F)F)c2)CCN(CCCC(c2ccc(F)cc2)c2ccc(F)cc2)CC1 [penfluridol, reference compound] | 95–100% | – | decreased ALP levels | decreased BUN levels | increased GLDH | – | predominantly in the adipose tissue and lungs | IC50 ([4]; Homo sapiens, MDA-MB-231, read-out: IC50 (cytotoxicity, MTT)): 4.3 to 5.1 µM
OC1(c2ccc(Cl)c(C(F)(F)F)c2)CCN(CCCCCc2ccc(F)cc2)CC1 [compound 13] | – | reduced activity | – | – | – | – | – | –
